Assay results reported in ChEMBL document CHEMBL1129311, “Antitumor agents. 166. Synthesis and biological evaluation of 5,6,7,8-substituted-2-phenylthiochromen-4-ones” (J Med Chem, 1996).
Values after ≈ are worked out from the molar mass of the structure shown. Active and inactive are the calls of the source. No cut-off for these calls is given here.

What was measured:
A549 = test: Effective dose against 50% reduction in Human lung carcinoma (A-549) cell number after 3-day incubation.; format: functional, cell-based
HCT-8 [1] = test: Effective dose against 50% reduction in Human ileocecal carcinoma (HCT-8) cell number after 3-day incubation; format: functional; details: HCT-8, 72 h, read-out: ED50 (the source's name)
P388 [2] = test: Effective dose against 50% reduction in Murine leukemia (P-388) cell number after 3-day incubation; - indicates inactive; format: functional, cell-based; details: Mus musculus
TE-671 [3] = test: Effective dose against 50% reduction in Human CNS tumor (TE671) cell number after 3-day incubation; - indicates inactive; format: functional, cell-based
RPMI [4] = test: Effective dose against 50% reduction in Human melanoma (RPMI)cell number after 3-day incubation; - indicates inactive; format: functional, cell-based
KB [5] = test: Effective dose against 50% reduction in Human epidermoid carcinoma of the nasopharynx (KB) cell number after 3-day incubation; format: functional; details: 72 h, read-out: ED50 (the source's name)
RPMI [6] = test: Effective dose against 50% reduction in Human melanoma (RPMI)cell number after 3-day incubation; format: functional; details: 72 h, read-out: ED50 (the source's name)
HCT-8 [7] = test: Effective dose against 50% reduction in Human ileocecal carcinoma (HCT-8) cell number after 3-day incubation.; format: functional, cell-based
KB [8] = test: Effective dose against 50% reduction in Human epidermoid carcinoma of the nasopharynx (KB) cell number after 3-day incubation; - indicates inactive; format: functional, cell-based
[9] = test system: Medulloblastoma tumour cell line; test: Effective dose against medulloblastoma tumor cell lines; format: functional; details: read-out: ED50 (the source's name)
Tubulin alpha chain = Tubulin alpha chain (Sus scrofa, UniProt P02550); test: Inhibitory activity of the compound against tubulin polymerization; format: functional
H9 [10] = test: Effective dose against growth of HIV infected H9 lymphocytes; format: functional; details: Homo sapiens, read-out: ED50 (the source's name)
H9 [11] = test: Inhibitory activity against growth of uninfected H9 lymphocytes; format: functional, cell-based; details: Homo sapiens
Method in brief: (§1)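 Uninfected H9 cultures exposed to compound diluted in medium for 4 days at 37 °C. Cell density counted in a Coulter counter; IC₅₀ determined.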

P388 [12] = test: Effective dose against 50% reduction in Murine leukemia (P-388) cell number after 3-day incubation; format: functional; details: Mus musculus, P388, 72 h; read-out: ED50 (the source's name)
[13] = Therapeutic index valued has been determined in H9 cells; format: cell-based; details: human, read-out: Therapeutic index
[14] = molecular target: T1, DNA topoisomerase II (Homo sapiens) (UniProt P11388+Q02880); test: Inhibitory activity against DNA topoisomerase II at dose 100 uM; format: protein assay
Method in brief: (§2)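 Topo II activity read as ATP-dependent unknotting of P4 DNA. Test compound at 100 µM; % inhibition is relative to enzyme and DNA control reactions. VP-16 served as the reference inhibitor.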

[15] = molecular target: T1, DNA topoisomerase II (Homo sapiens); test: Inhibitory activity against human DNA topoisomerase II at dose 100 uM; format: protein assay; method in brief: as §2
[16] = molecular target: T2, DNA topoisomerase 1 (Homo sapiens) (UniProt P11387); test: Inhibitory activity against human DNA topoisomerase I at dose 100 uM
T2 sequence (whole entry): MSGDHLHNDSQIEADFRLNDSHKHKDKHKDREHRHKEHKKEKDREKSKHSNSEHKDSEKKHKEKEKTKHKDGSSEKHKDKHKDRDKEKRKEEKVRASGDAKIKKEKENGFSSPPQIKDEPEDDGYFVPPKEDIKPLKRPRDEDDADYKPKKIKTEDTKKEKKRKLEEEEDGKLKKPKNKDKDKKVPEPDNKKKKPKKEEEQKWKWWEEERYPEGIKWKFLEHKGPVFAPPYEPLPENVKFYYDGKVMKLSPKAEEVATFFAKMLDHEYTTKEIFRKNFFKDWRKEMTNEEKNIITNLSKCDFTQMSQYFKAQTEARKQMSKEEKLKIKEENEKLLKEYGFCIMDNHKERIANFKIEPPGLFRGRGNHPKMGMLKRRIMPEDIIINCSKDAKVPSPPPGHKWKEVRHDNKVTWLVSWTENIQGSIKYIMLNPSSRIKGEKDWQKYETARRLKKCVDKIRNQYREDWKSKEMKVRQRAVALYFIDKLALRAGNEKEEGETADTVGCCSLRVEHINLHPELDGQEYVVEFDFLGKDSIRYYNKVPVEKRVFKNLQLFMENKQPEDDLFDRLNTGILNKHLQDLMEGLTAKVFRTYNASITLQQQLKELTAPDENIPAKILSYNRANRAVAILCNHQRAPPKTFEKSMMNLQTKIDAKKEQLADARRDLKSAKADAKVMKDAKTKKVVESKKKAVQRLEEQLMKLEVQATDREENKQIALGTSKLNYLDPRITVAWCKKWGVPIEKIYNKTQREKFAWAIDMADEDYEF
Method in brief: (§3)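 Topo I activity read as ATP-independent relaxation of supercoiled plasmid DNA. Test compound at 100 µM; % inhibition is relative to enzyme and DNA control reactions. Camptothecin served as the positive inhibitor control.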

TE-671 [17] = test: Effective dose against 50% reduction in Human CNS tumor (TE671) cell number after 3-day incubation; format: functional; details: TE-671, 72 h, read-out: ED50 (the source's name)
KB [18] = test: Cellular protein-linked DNA breaks in KB oral carcinoma cell culture treated in triplicate at 50 uM for 1 hr; format: functional, Homo sapiens
Method in brief: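 Read-out is potassium-SDS precipitable cpm in treated KB cultures, expressed as fold.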

[19] = molecular target: T2, DNA topoisomerase 1 (Homo sapiens); test: Inhibitory activity against Human DNA topoisomerase I at dose 100 uM; method in brief: as §3
[20] = molecular target: T1, DNA topoisomerase II (Homo sapiens); test: Inhibitory activity against Human DNA topoisomerase II at dose 100 uM; format: protein assay; method in brief: as §2
H9 [21] = test: Effective dose required to inhibit virus replication growth by 50%; format: functional; details: Homo sapiens, H9, read-out: ED50
H9 [22] = test: Inhibitory concentration required to inhibit uninfected growth of H9 lymphocytes by 50%; format: functional, cell-based; details: Homo sapiens; method in brief: as §1

Tubulin alpha chain, sequence (P02550 whole entry, looked up): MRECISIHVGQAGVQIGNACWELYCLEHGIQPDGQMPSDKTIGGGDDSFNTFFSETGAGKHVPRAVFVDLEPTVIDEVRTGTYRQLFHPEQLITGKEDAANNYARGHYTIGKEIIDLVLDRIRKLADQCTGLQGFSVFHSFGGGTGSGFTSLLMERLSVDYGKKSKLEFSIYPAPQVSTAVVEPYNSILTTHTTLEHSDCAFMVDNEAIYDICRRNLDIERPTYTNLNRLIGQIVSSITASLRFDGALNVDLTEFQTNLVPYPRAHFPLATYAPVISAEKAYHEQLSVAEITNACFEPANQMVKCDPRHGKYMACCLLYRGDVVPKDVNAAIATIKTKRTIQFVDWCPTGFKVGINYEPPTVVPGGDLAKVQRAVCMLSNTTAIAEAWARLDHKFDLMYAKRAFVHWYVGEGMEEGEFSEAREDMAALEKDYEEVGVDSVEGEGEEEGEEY

SMILES: COc1ccc2c(=O)cc(-c3ccccc3)sc2c1
- ED50 (A549): inactive
- EC50 (HCT-8 [1]): 9.16 µg/mL (≈ 34.1 µM)
- ED50 (P388 [2]): inactive
- ED50 (TE-671 [3]): inactive
- ED50 (RPMI [4]): inactive
- EC50 (KB [5]): 5.5 µg/mL (≈ 20.5 µM)

SMILES: COc1cc2sc(-c3ccccc3)cc(=O)c2cc1OC
- ED50 (A549): inactive
- EC50 (HCT-8 [1]): 9.33 µg/mL (≈ 31.3 µM)
- ED50 (P388 [2]): inactive
- EC50 (RPMI [6]): 8.89 µg/mL (≈ 29.8 µM)
- ED50 (TE-671 [3]): inactive
- EC50 (KB [5]): 4.23 µg/mL (≈ 14.2 µM)

SMILES: O=c1cc(-c2ccccc2)sc2cccc(O)c12
- ED50 (A549): inactive
- ED50 (HCT-8 [7]): inactive
- ED50 (KB [8]): inactive
- ED50 (P388 [2]): inactive
- ED50 (TE-671 [3]): inactive
- ED50 (RPMI [4]): inactive

SMILES: COc1cc(-c2oc3c(OC)c(OC)c(OC)c(O)c3c(=O)c2OC)ccc1O
- EC50 [9]: 0.99 µg/mL (≈ 2.45 µM)

SMILES: COc1ccc(-c2oc3c(OC)c(OC)c(OC)c(O)c3c(=O)c2OC)cc1O
- IC50 (Tubulin alpha chain): 0.83 µM

SMILES: Nc1cccc2c(=O)cc(-c3ccccc3)sc12
- ED50 (A549): inactive
- EC50 (H9 [10]): 4 µg/mL (≈ 15.8 µM)
- IC50 (H9 [11]): 15 µg/mL (≈ 59.2 µM)
- ED50 (HCT-8 [7]): inactive
- ED50 (KB [8]): inactive
- EC50 (P388 [12]): 7.46 µg/mL (≈ 29.4 µM)
- EC50 (RPMI [6]): 5.5 µg/mL (≈ 21.7 µM)
- ED50 (TE-671 [3]): inactive
- selectivity ratio [13]: 3.8

SMILES: O=c1cc(-c2ccccc2)sc2ccccc12
- ED50 (A549): inactive
- ED50 (HCT-8 [7]): inactive
- ED50 (KB [8]): inactive
- ED50 (P388 [2]): inactive
- ED50 (TE-671 [3]): inactive
- ED50 (RPMI [4]): inactive

SMILES: COc1cccc(-c2cc(O)c3cc(N4CCCC4)ccc3n2)c1
- inhibition [14]: 0%

SMILES: CC(=O)Oc1cc2sc(-c3ccccc3)cc(=O)c2cc1OC(C)=O
- ED50 (A549): inactive
- inhibition [15]: 100%
- inhibition [16]: 0%
- EC50 (H9 [10]): 0.65 µg/mL (≈ 1.83 µM)
- IC50 (H9 [11]): 3 µg/mL (≈ 8.47 µM)
- ED50 (HCT-8 [7]): inactive
- EC50 (P388 [12]): 4.83 µg/mL (≈ 13.6 µM)
- EC50 (RPMI [6]): 5.5 µg/mL (≈ 15.5 µM)
- EC50 (TE-671 [17]): 4.58 µg/mL (≈ 12.9 µM)
- selectivity ratio [13]: 4.6
- Activity (KB [18]): 1
- EC50 (KB [5]): 5.5 µg/mL (≈ 15.5 µM)

SMILES: O=c1cc(-c2ccccc2)[s+]([O-])c2ccccc12 (centres undefined)
- ED50 (A549): inactive
- inhibition [19]: 100%
- inhibition [20]: 0%
- EC50 (HCT-8 [1]): 5.79 µg/mL (≈ 22.8 µM)
- EC50 (P388 [12]): 1.18 µg/mL (≈ 4.64 µM)
- EC50 (RPMI [6]): 5.5 µg/mL (≈ 21.6 µM)
- EC50 (TE-671 [17]): 3.66 µg/mL (≈ 14.4 µM)
- Activity (KB [18]): 1
- EC50 (KB [5]): 5.5 µg/mL (≈ 21.6 µM)

SMILES: Cc1cn([C@H]2C[C@H](N=[N+]=[N-])[C@@H](CO)O2)c(=O)[nH]c1=O [ZIDOVUDINE]
- EC50 (H9 [21]): 0.04 µM
- IC50 (H9 [22]): 2000 µM
